Data from ChEMBL document CHEMBL6087468, “TKK130 is a 3-Hydroxy-Propanamidine (HPA) with Potent Antimalarial In Vivo Activity and a High Barrier to Resistance” (J Med Chem, 2025).
Active and inactive are the calls of the source. The rule behind the calls is not given here.

Experiments:
Plasmodium falciparum [1] = assay: Antimalarial activity against Plasmodium falciparum Dd2 SJ557733 harboring Pfatp4-mutant infected in human erythrocytes assessed as inhibition of parasite growth measured after 72 hrs incubation by [3H]hypoxanthine incorporation assay; assay type: functional, organism-based; conditions: Dd2 SJ557733, Erythrocyte
In short: (§1)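 Dd2 parent line, and mutants made from it by gene editing or drug selection. Growth inhibition measured by the 72 h [3H]hypoxanthine incorporation assay at Swiss TPH. Values are means of 2 independent biological replicates.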

Plasmodium falciparum [2] = assay: Induction of resistance development in Plasmodium falciparum Dd2 Pol delta at 2 x 10^7 initial inoculum per flask by single-step selection assay; assay type: functional, organism-based
Plasmodium berghei [3] = assay: In vivo antiplasmodial activity against Plasmodium berghei infected mouse model assessed as curation rate at 3 mg/kg, po treated 4 times measured at 96 hrs post infection by fluorescence-activated cell sorting (FACS) analysis; assay type: functional
Plasmodium falciparum [4] = assay: Antimalarial activity against chloroquine-sensitive Plasmodium falciparum 3D7 infected in erythrocytes measured after 3 days by HRP2-ELISA analysis; assay type: functional, organism-based; conditions: 3D7, Erythrocyte, 72 h
Plasmodium falciparum [5] = assay: Induction of resistance development in Plasmodium falciparum Dd2 Pol delta at 2 x 10^7 initial inoculum per flask measured on day 16 by single-step selection assay; assay type: functional, organism-based
Plasmodium berghei [6] = assay: In vivo antiplasmodial activity against Plasmodium berghei infected mouse model assessed as mean survival time at 50 mg/kg, po treated 4 times measured at 96 hrs post infection by fluorescence-activated cell sorting (FACS) analysis (reference value: 4 days); assay type: functional
Plasmodium berghei [7] = assay: In vivo antiplasmodial activity against Plasmodium berghei infected mouse model assessed as parasitemia suppression in blood at 30 mg/kg, po treated 4 times measured at 96 hrs post infection by fluorescence-activated cell sorting (FACS) analysis; assay type: functional
Plasmodium falciparum [8] = assay: Antimalarial activity against Plasmodium falciparum Dd2 DDD107498 harboring PfeEF2 mutant infected in human erythrocytes assessed as inhibition of parasite growth measured after 72 hrs incubation by [3H]hypoxanthine incorporation assay; assay type: functional, organism-based; conditions: Dd2 DDD107498, Erythrocyte; in short: as §1
[9] = Plasma stability at 37 °C measured as remaining drug at 4 hrs sampled in triplicate (concentration 25 ng/mL 2 (TKK130)); assay type: ADME, cell-free; conditions: human, at 25 ng/mL, read-out: Stability
In short: (§2)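 Fresh EDTA human plasma warmed to 37 °C, spiked to 25 ng/mL (0.5% methanol final), split into three fractions, shaken at 37 °C. Samples at 0, 2, 4, 6, 24, 48 h precipitated with ice-cold acetonitrile containing internal standard; LC–MS/MS. Recovery = analyte/IS area ratio relative to 0 h; triplicate.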

Plasmodium falciparum [10] = assay: Antimalarial activity against Plasmodium falciparum NF54 infected in human erythrocytes assessed as inhibition of parasite growth measured after 48 hrs incubation by [3H]hypoxanthine incorporation assay; assay type: functional, organism-based; conditions: NF54, Erythrocyte
Plasmodium falciparum [11] = assay: Ex vivo antimalarial activity against Plasmodium falciparum clinical isolates; assay type: functional, organism-based
Plasmodium berghei [12] = assay: In vivo antiplasmodial activity against Plasmodium berghei infected mouse model assessed as parasitemia suppression in blood at 10 mg/kg, po treated 4 times measured at 96 hrs post infection by fluorescence-activated cell sorting (FACS) analysis; assay type: functional
Plasmodium falciparum [13] = assay: (§3) Antimalarial activity against chloroquine, sulfadoxine, and pyrimethamine-resistant Plasmodium falciparum Dd2 infected in erythrocyte assessed as reduction in number of viable parasites at 10 times IC50 concentration treated for 24 hrs followed by allowed to recover in drug-free medium for 28 days by HRP2-ELISA analysis; assay type: functional, organism-based
[14] = Plasma stability at 37 °C measured as remaining drug at 24 hrs sampled in triplicate (concentration 25 ng/mL 2 (TKK130)); assay type: ADME, cell-free; conditions: human, at 25 ng/mL, read-out: Stability; in short: as §2
Plasmodium berghei [15] = assay: In vivo antiplasmodial activity against Plasmodium berghei infected mouse model assessed as parasitemia suppression in blood at 50 mg/kg, po treated 4 times measured at 96 hrs post infection by fluorescence-activated cell sorting (FACS) analysis; assay type: functional
[16] = AUC (0 to t) in mouse infected with Plasmodium berghei at 10 mg/kg, po; assay type: ADME, organism-based; conditions: in vivo
In short: (§4)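 Single oral dose to P. berghei-infected mice, 2 mice per dose group. Blood sampled at 1, 4 and 24 h post-dose as dried blood spots, plus a blank "0 h" reading. Spots diluted 1:5 (3, 10 mg/kg) or 1:10 (30 mg/kg), then quantified by LC–MS/MS against a whole-blood calibration of 1.56–800 ng/mL with QCs at three levels.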

Plasmodium berghei [17] = assay: In vivo antiplasmodial activity against Plasmodium berghei infected mouse model assessed as curation rate at 50 mg/kg, po treated 4 times measured at 96 hrs post infection by fluorescence-activated cell sorting (FACS) analysis; assay type: functional
[18] = Microsomal binding in human liver microsomes assessed as unbound fraction […] by Equilibrium dialysis; assay type: ADME, Microsome
In short: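 Equilibrium dialysis across 6 kDa regenerated cellulose membrane: donor 1 μM analyte in 0.5 mg/mL pooled HLMs in 0.1 M potassium phosphate buffer, acceptor 0.9% saline, 24 h at 37 °C. Donor diluted 1:20 in 4% BSA, acetonitrile precipitation, LC–MS/MS against matrix calibration curves; fraction bound from volume-corrected equation, unbound = 1 − bound; triplicate.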

Plasmodium falciparum [19] = assay: Induction of resistance development in Plasmodium falciparum Dd2 Pol delta at 2 x 10^9 initial inoculum per flask at 9 nM measured 60 days of recovery time by single-step selection assay; assay type: functional, organism-based; conditions: time 60.0 day
[20] = Tmax in mouse infected with Plasmodium berghei at 3 mg/kg, po; assay type: ADME, organism-based; conditions: in vivo
In short: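 Infected mice (n = 2 per dose) given a single oral dose of 3, 10 or 30 mg/kg; blood sampled as dried blood spots at 1, 4 and 24 h post-dose, diluted before LC–MS analysis against whole-blood dried-spot calibration (1.56–800 ng/mL) with QCs; tmax from concentration–time profiles.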

Plasmodium falciparum [21] = assay: Antimalarial activity against multidrug-resistant Plasmodium falciparum Dd2 harboring pfcrt, pfmdr1, pfdhfr, pfdhps mutated loci assessed as inhibition of parasite growth incubated for 48 hrs by [3H]hypoxanthine incorporation assay; assay type: functional, organism-based
[22] = molecular target: Voltage-gated inwardly rectifying potassium channel KCNH2 (Homo sapiens, UniProt Q12809); assay: Inhibition of hERG by fluorescence polarization assay; assay type: toxicity
Sequence of Voltage-gated inwardly rectifying potassium channel KCNH2 (Q12809 whole entry): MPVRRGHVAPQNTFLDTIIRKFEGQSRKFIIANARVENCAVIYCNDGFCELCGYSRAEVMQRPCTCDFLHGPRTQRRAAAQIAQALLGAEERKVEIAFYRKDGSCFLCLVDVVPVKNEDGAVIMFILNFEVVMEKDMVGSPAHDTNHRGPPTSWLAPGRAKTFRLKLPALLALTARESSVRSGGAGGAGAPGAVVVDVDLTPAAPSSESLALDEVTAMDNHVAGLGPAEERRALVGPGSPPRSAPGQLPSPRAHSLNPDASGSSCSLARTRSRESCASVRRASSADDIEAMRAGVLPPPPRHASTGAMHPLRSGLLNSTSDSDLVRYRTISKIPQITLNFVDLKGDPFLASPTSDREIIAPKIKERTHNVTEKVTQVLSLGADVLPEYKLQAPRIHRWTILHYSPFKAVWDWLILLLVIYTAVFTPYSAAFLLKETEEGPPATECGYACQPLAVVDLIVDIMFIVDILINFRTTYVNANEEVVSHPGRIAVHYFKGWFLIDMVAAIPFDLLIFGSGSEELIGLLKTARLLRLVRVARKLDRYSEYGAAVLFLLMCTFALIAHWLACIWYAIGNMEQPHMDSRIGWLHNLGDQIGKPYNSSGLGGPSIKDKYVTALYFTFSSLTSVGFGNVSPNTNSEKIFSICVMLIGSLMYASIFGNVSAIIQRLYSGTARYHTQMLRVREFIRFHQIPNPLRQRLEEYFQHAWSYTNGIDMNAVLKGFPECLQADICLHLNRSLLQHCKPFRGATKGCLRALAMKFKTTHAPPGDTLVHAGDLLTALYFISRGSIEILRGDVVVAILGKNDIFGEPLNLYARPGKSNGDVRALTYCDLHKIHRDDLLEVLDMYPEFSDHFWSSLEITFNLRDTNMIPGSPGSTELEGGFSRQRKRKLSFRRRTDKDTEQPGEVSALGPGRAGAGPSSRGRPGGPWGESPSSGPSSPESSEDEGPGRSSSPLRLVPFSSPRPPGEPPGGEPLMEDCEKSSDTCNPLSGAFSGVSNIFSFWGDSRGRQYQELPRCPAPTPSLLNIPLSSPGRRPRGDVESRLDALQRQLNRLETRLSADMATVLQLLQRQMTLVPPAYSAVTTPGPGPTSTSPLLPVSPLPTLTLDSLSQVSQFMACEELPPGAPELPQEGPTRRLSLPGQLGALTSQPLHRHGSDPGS

Plasmodium falciparum [23] = assay: Induction of resistance development in Plasmodium falciparum Dd2 Pol delta at 2 x 10^9 initial inoculum per flask at 9 nM measured on day 4 by single-step selection assay; assay type: functional, organism-based
Plasmodium falciparum [24] = assay: as §3, with “120” for “24”; assay type: functional, organism-based
[25] = Cytotoxicity against human HEK293 cells assessed as cell viability measured after 24 hrs by neutral red assay; assay type: toxicity, cell-based
Plasmodium falciparum [26] = assay: Antimalarial activity against multidrug-resistant Plasmodium falciparum TM90C2b harboring pfcrt, pfmdr1, pfdhfr, pfdhps and pfcytb-Q0 mutated loci assessed as inhibition of parasite growth incubated for 48 hrs by [3H]hypoxanthine incorporation assay; assay type: functional, organism-based
[27] = Cmax in mouse infected with Plasmodium berghei at 30 mg/kg, po; assay type: ADME, organism-based; conditions: in vivo; in short: as §4
[28] = Unbound drug concentration in plasma (unknown origin) at 25 ng/ml measured after 24 hrs by standard equilibrium dialysis assay; assay type: ADME, cell-free
In short: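 Standard equilibrium dialysis (6 kDa regenerated cellulose membrane): donor plasma spiked at 25 ng/mL, acceptor 0.9% saline, 24 h at 37 °C. Acetonitrile precipitation of plasma, methanol added to acceptor; LC–MS/MS with calibration curves in each medium; fraction bound corrected for volume shift; triplicate; itraconazole reference.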

[29] = Cmax in mouse infected with Plasmodium berghei at 10 mg/kg, po; assay type: ADME, organism-based; conditions: in vivo; in short: as §4

Question: What does the source list for Cl.N=C(CC(O)c1cc2c(F)cc(F)cc2c2cc(C(F)(F)F)ccc12)Nc1ccc(F)cc1 (centres undefined)?
Answer: IC50 (Plasmodium falciparum [1]): 11 nM; Activity (Plasmodium falciparum [2]): Active; No Resistant Parasites Generated; Activity (Plasmodium berghei [3]): 0%; IC50 (Plasmodium falciparum [4]): 2 nM; Activity (Plasmodium falciparum [5]): inactive; MSD (Plasmodium berghei [6]): 30 days; Activity (Plasmodium berghei [7]): 99.8%; IC50 (Plasmodium falciparum [8]): 16 nM; remaining at 4 h, 25 ng/mL [9]: 89.1%; IC50 (Plasmodium falciparum [10]): 11 nM; IC50 (Plasmodium falciparum [11]): 7.5 nM; Activity (Plasmodium berghei [12]): 99.9%; Activity (Plasmodium falciparum [13]): Active; Compound Exhibited Fast-Acting Than Dihydroartemisinin; remaining at 24 h, 25 ng/mL [14]: 76.4%; Activity (Plasmodium berghei [15]): 99.8%; AUC(0-t) [16]: 11600 ng·h/mL; Activity (Plasmodium berghei [17]): 100%; Activity [18]: 2.6%; Activity (Plasmodium falciparum [19]): Active; No Subsequent Parasite Growth Observed; Tmax [20]: 4 h; IC50 (Plasmodium falciparum [21]): 172 nM; IC50 [22]: 300 nM; Activity (Plasmodium falciparum [23]): Active; No Subsequent Parasite Growth Observed; Activity (Plasmodium falciparum [24]): Active; IC50 at 24 h [25]: 47800 nM; IC50 (Plasmodium falciparum [26]): 126 nM; Cmax [27]: 2030 ng/mL; Cp(f) [28]: 0.2%; Cmax [29]: 599 ng/mL
